2 compounds from paper PMC13647048 (Zoological Research, 2026) can be followed below.

A value given as a limit tells only on which side of the number the result lay.

For experiment [1], the system named is CLP-induced septic BALB/c mice. Put plainly: CLP-induced sepsis in mice. Type of experiment: in vivo, mouse. Summed up: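 Male BALB/c mice, eight weeks old, 18–25 g, acclimatized 3 days, then anesthetized with xylazine 8 mg/kg plus ketamine 100 mg/kg. CLP was done under aseptic conditions; sham mice had the same surgery without CLP. Within 1 h post-surgery mice got test compound 5 mg/kg, DXM 10 mg/kg or 0.9% saline i.p. Survival was followed 72 h and clinical scoring done at 24 h. A separate cohort gave blood and organs at 12 h for cytokines.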

The test system of experiment [2] is Escherichia coli ATCC 25922. Put plainly: MIC, two-fold dilution, E. coli. It is filed as cell-based. Conditions: meropenem as positive control, E. coli ATCC 25922.
A further experiment concerns E. coli ATCC 25922. The experiment is described as follows: Time-kill assay. Type of experiment: cell-based, Escherichia coli. Conditions: meropenem 0.015 μmol/L; not completely eradicated within this time; n=3. The essentials:
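E. coli ATCC 25922 was exposed to test compound at several concentrations and sampled over incubation time. Viable CFU were counted by the spread plate method. Normal saline served as negative control and meropenem as positive control.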

Where [3] appears, read: serum and lung, HR-CATH2 5 mg/kg or DXM 10 mg/kg i.p., 12 h post-surgery.

With `C[C@@H]1C[C@H]2[C@@H]3CCC4=CC(=O)C=C[C@]4(C)[C@@]3(F)[C@@H](O)C[C@]2(C)[C@@]1(O)C(=O)CO` [DXM, dexamethasone], the Clinical scores entry in experiment [1] (24 h after CLP, DXM 10 mg/kg i.p.) is listed as “reduced clinical scores”. Moreover, in experiment [1] (72 h after CLP, DXM 10 mg/kg i.p., n=10 per group), the Survival result is “markedly improved survival”. The Histopathological tissue injury entry in experiment [1] (lung, kidney, liver, H&E, HR-CATH2 5 mg/kg or DXM 10 mg/kg i.p. at 1 h after CLP, 12 h post-surgery) is given as “significantly alleviated tissue injury”. Besides, in experiment [1] (lung, HR-CATH2 5 mg/kg or DXM 10 mg/kg i.p., 12 h post-surgery), the MPO activity entry is given as “significantly attenuated”. In experiment [1] (setting [3]), the IL-1β concentration entry is given as “significantly attenuated”, the IL-6 concentration entry is on record as “significantly attenuated”, the MCP-1 concentration result was “significantly attenuated” and the TNF-α concentration entry is recorded as “significantly attenuated”.

Turning to `C[C@@H](O)[C@H]1C(=O)N2C(C(=O)O)=C(S[C@@H]3CN[C@H](C(=O)N(C)C)C3)[C@H](C)[C@H]12` [meropenem], the “MIC (positive control)” value in experiment [2] stood at 0.015 mol/L. Also, the “Time to complete eradication of E. coli” value in the experiment with E. coli ATCC 25922 is > 180 min.
